Test results as given in paper PMC4627693 (Chemistry & biology, 2014).
Where a SMILES comes first, the peptide text is derived from it. The star is where a group is joined. Biotin = O=C1N[C@H]2[C@H](CS[C@H]2CCCCC(=O)*)N1; AEEA = NCCOCCOCC(=O)O

Legend:
Format in all cases: binding
[1] = test system: c-Src-imine (c-Src-1 complex); assay: Thiol reaction with Src-imine
Outline: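 c-Src (4 μM) pre-labelled 15 min with dialdehyde crosslinker (20 μM) in 25 mM HEPES pH 6.5, not quenched. Imine adduct then treated with 2-methylbenzylmercaptan (50 μM–1 mM) or Cys peptide (25–400 μM). Products analysed by ESI LC-MS with deconvolution. Duplicate points, representative of three experiments, error shown as SEM.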

c-Src-acrylamide = c-Src-acrylamide (Gallus gallus, UniProt P00523); assay: Thiol reaction with Src-acrylamide, LC-MS; conditions: 4 μM c-Src-acrylamide (crosslinker 2), 25 minutes, room temperature
Outline: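 Recombinant c-Src (4 μM final) was pre-labelled with 20 μM crosslinker in PBS pH 8 (0.025% DMSO final) for 15 min without quench. It was then reacted with 2-methylbenzylmercaptan (50 μM-1 mM) or Cys-containing peptide (25-400 μM) to give a dose-response. Products were read by LC-ESI-MS (C4 column, deconvoluted spectra). Data are duplicate points (SEM), from three separate experiments.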

c-Src [2] = conditions: peptide 74 μM, 4 μM c-Src, 20 μM crosslinker 2; three hour time course; LC-MS
Outline: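 c-Src (4 μM) in PBS pH 8 incubated with acrylate crosslinker (20 μM; DMSO 0.025% final) and biotinylated cysteine-containing quasi-substrate peptide (74 μM) over 3 h. Samples quenched with NaBH4 in cold MeOH and analysed by ESI LC-MS on a C4 column with deconvolution. Crosslinked product expressed as % of total c-Src.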

recombinant c-Src = conditions: crosslinker 2 (20 μM), HCT-15 lysate
Outline: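 HCT-15 lysate diluted in reaction buffer to 2 mg/mL (500 μL), with MgCl2 and 4 pmol recombinant c-Src added. Crosslinker (20 μM) added for 10 min at room temperature, then biotinylated Cys peptide (5–40 μM final) for 25 min. Urea lysis buffer added, then streptavidin-agarose capture for 1 h at room temperature with shaking. Beads washed in 4M urea and boiled in reducing Laemmli buffer. Anti-Src western blot read by infrared imaging, giving % of a total-c-Src standard. Duplicates; two experiments.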

c-Src [3] = conditions: no adenine mimetic; 20 μM crosslinker, 4 μM c-Src, 25 mM HEPES pH 6.5; NaBH4 quench; LC-MS

Compound: Cc1ccccc1CS [2-methylbenzylmercaptan, reference compound]
- product formation with c-Src-1 complex (Src-imine) ([1]; at high concentrations (50 μM-1 mM range), 4 μM c-Src-imine, 25 minutes, room temperature, LC-MS): significant product formation
- crosslinked product formation with Src-acrylamide adduct (c-Src-acrylamide): much less efficient

Compound: CC[C@H](C)[C@H](NC(=O)COCCOCCNC(=O)COCCOCCNC(=O)CCCC[C@@H]1SC[C@@H]2NC(=O)N[C@@H]21)C(=O)N[C@@H](CS)C(=O)NCC(=O)N[C@@H](CCC(=O)O)C(=O)N[C@@H](Cc1ccccc1)C(=O)N[C@@H](CCCNC(=N)N)C(=O)N[C@@H](CCCNC(=N)N)C(=O)N[C@@H](CCCNC(=N)N)C(N)=O [Cys-Srctide] ({Biotin-AEEA-AEEA}-ICGEFRRR-NH2; C-terminus assumed)
- overall yield of the reaction with dialdehyde crosslinker 1 ([1]; dialdehyde-based crosslinker (earlier strategy), LC/MS): below the limit of detection
- crosslinked product formation with c-Src-1 complex ([1]; peptide concentrations exceeding 200 μM, 4 μM c-Src-imine, room temperature, LC-MS): no product formation was detected
- crosslinked product formation with Src-acrylamide adduct (c-Src-acrylamide): significant crosslinked product
- crosslinked product formation over time course (in words) (c-Src [2]): proceed to completion
- c-Src captured at lowest peptide concentration (recombinant c-Src; 5 μM peptide, 25 minutes): roughly 1%

Compound: O=Cc1ccsc1C=O [thiophene dialdehyde]
- product (adduct) formed with c-Src (c-Src [3]): almost undetectable

Compound: Biotin-ZZRPRTSCF [Cys-Aktide]
- crosslinked product formation over time course (in words) (c-Src [2]): reacted more slowly than Cys-Srctide, and did not reach completion
- c-Src captured at lowest peptide concentration (in words) (recombinant c-Src; 5 μM peptide, 25 minutes): not captured at a detectable level
- percentage of c-Src recovered vs negative control (recombinant c-Src; 40 μM peptide): significantly above the negative control
- yield of c-Src compared with Cys-Srctide (recombinant c-Src; 25 minutes): less than that of Cys-Srctide

Compound: Biotin-ZZRRADDCDDDD [Cys-CK2tide]
- crosslinked product (percentage of total c-Src) (c-Src [2]): less than 10%
